Active and inactive are the calls of the source. The rule behind the calls is not given here.
Target: Muscarinic acetylcholine receptor M1 (Rattus norvegicus) (UniProt P08482)
Assay: ACh response enhancement at rat M1 – CHO cells, selectivity assay for M5 PAM project (AID 651921)
In short: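 Assay system: CHO-K1 cell line | Reagent: Acetylcholine, EC20 | Compound: 0.3% DMSO final in compound wells | Times: 1.5 min compound, 50 s agonist, 25 °C | Measured by: Fluorescence readout of intracellular calcium | Evaluation: Baseline-normalized signal as percent of maximal acetylcholine response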

Sequence of Muscarinic acetylcholine receptor M1 (Rattus norvegicus) (P08482 whole entry, looked up): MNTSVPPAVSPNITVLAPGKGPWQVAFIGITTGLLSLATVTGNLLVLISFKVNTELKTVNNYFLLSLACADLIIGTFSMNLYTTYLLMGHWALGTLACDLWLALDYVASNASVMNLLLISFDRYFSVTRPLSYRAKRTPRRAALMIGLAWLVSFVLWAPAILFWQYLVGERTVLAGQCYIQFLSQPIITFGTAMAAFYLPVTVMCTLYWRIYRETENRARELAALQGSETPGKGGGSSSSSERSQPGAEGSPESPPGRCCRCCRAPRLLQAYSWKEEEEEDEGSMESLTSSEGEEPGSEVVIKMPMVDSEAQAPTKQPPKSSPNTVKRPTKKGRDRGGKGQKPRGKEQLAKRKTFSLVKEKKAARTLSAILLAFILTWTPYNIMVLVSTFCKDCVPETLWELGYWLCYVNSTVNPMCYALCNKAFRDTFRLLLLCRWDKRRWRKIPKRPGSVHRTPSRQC

O=C1C(=O)N(CCOc2ccccc2)c2ccc(OC(F)(F)F)cc21
outcome: inactive

Source: PubChem BioAssay AID651921 (Vanderbilt Specialized Chemistry Center, 2012)
